# Reference: ChEMBL document CHEMBL1141651, “Discovery of a potent, selective, and orally active proteasome inhibitor for the treatment of cancer” (J Med Chem, 2008)
# How the values were obtained:
# [1] = Half life in CD1 mouse at 10 mg/kg, po; assay type: ADME, organism-based; set-up: dose 10 mg/kg, route oral; conditions: in vivo
# Method in brief: (§1)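 Female Sprague–Dawley rats and CD-1 mice each received a single iv or oral (po) dose. Terminal half-life and systemic clearance were estimated from plasma exposure over time, alongside AUC0→∞, Vss and absolute oral bioavailability.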
# [2] = Oral bioavailability in CD1 mouse at 10 mg/kg; assay type: ADME, organism-based; conditions: in vivo
# Method in brief: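 CD-1 mice given a single iv dose (4 mg/kg) and a single oral (po) dose (10 mg/kg). Plasma AUC0-∞ was measured, and absolute oral bioavailability F (%) was calculated from the oral versus iv exposure.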
# [3] = AUC (0 to infinity) in CD1 mouse at 4 mg/kg, iv; assay type: ADME, organism-based; set-up: time infinity, dose 4 mg/kg, route intravenous; conditions: plasma
# Method in brief: (§2)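 CD-1 mice received a single dose by the iv or oral route. AUC from 0 to infinity was reported with terminal half-life, Vss, clearance and absolute oral bioavailability.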
# [4] = Oral bioavailability in Sprague-Dawley rat at 0.8 mg/kg; assay type: ADME, organism-based; conditions: in vivo
# Method in brief: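 Female Sprague-Dawley rats given a single iv dose (0.2 mg/kg) and a single oral dose (0.8 mg/kg). Plasma AUC0-∞ was determined, and absolute oral bioavailability F (%) was derived by comparing oral with iv exposure.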
# [5] = Metabolic stability in mouse liver microsomes; assay type: ADME, Microsome
# Caspase-1 (Homo sapiens) = Caspase-1 (Homo sapiens) (UniProt P29466); test: Inhibition of human caspase 1 at 10 uM
# Chain of Caspase-1 (Homo sapiens) (P29466 120-297 limits assumed): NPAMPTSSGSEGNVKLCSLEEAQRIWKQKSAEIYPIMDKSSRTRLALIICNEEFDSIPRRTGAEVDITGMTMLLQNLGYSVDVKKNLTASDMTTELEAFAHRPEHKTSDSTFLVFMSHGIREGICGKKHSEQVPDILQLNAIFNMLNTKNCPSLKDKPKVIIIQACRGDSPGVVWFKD
# Chain of Caspase-1 (Homo sapiens) (P29466 317-404 limits assumed): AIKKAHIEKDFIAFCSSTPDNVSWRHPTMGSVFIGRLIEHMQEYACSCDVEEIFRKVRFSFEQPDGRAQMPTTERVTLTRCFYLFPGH
# Chymase = Chymase (Homo sapiens, UniProt P23946); test: Inhibition of human chymase
# Chain of Chymase (P23946 whole entry): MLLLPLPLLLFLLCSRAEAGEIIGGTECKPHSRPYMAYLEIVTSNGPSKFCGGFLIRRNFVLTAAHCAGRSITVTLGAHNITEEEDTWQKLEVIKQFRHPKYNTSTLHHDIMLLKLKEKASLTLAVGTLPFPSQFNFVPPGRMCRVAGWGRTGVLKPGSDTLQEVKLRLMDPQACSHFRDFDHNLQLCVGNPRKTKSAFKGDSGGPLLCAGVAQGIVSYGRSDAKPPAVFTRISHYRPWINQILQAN
# Renin (Homo sapiens) = Renin (Homo sapiens) (UniProt P00797); test: Inhibition of human renin at 10 uM
# Chain of Renin (Homo sapiens) (P00797 whole entry): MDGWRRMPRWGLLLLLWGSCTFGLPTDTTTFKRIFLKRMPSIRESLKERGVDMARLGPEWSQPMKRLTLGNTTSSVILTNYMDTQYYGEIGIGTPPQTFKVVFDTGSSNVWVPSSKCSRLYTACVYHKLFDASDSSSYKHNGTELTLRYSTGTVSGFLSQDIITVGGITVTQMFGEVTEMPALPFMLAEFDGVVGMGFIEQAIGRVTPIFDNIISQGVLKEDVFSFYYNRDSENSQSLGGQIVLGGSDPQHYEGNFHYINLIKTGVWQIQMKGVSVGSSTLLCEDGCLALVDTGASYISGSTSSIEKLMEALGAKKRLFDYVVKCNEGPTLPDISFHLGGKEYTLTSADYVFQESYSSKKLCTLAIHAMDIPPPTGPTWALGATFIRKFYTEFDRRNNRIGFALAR
# Trypsin (Homo sapiens) = Trypsin (Homo sapiens) (UniProt P07477+P07478+P35030); test: Inhibition of human trypsin at 10 uM; assay type: protein assay
# [6] = target: Prothrombin (Homo sapiens) (UniProt P00734); test: Inhibition of human thrombin at 10 uM
# [7] = Half life in CD1 mouse at 4 mg/kg, iv; assay type: ADME, organism-based; set-up: dose 4 mg/kg, route intravenous; conditions: in vivo; method in brief: as §1
# [8] = target: Coagulation factor X (Homo sapiens) (UniProt P00742); test: Inhibition of human factor 10a at 10 uM
# Chain of Coagulation factor X (Homo sapiens) (P00742 41-179 limits assumed): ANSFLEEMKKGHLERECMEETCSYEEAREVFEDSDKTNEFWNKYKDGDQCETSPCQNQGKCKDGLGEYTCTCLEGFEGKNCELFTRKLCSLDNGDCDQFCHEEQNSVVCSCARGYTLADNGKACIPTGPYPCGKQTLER
# Chain of Coagulation factor X (Homo sapiens) (P00742 235-488 limits assumed): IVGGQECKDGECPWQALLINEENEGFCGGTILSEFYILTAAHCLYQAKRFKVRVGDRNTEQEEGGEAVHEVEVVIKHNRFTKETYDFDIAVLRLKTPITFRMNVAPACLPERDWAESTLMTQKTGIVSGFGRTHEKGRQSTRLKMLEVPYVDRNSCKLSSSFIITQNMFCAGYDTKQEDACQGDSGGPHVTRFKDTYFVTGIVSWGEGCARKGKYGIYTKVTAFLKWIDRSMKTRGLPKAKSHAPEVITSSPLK
# [9] = target: Disintegrin and metalloproteinase domain-containing protein 17 (Homo sapiens) (UniProt P78536); test: Inhibition of human TACE at 10 uM
# Chain of Disintegrin and metalloproteinase domain-containing protein 17 (Homo sapiens) (P78536 whole entry, the tested form may be a part): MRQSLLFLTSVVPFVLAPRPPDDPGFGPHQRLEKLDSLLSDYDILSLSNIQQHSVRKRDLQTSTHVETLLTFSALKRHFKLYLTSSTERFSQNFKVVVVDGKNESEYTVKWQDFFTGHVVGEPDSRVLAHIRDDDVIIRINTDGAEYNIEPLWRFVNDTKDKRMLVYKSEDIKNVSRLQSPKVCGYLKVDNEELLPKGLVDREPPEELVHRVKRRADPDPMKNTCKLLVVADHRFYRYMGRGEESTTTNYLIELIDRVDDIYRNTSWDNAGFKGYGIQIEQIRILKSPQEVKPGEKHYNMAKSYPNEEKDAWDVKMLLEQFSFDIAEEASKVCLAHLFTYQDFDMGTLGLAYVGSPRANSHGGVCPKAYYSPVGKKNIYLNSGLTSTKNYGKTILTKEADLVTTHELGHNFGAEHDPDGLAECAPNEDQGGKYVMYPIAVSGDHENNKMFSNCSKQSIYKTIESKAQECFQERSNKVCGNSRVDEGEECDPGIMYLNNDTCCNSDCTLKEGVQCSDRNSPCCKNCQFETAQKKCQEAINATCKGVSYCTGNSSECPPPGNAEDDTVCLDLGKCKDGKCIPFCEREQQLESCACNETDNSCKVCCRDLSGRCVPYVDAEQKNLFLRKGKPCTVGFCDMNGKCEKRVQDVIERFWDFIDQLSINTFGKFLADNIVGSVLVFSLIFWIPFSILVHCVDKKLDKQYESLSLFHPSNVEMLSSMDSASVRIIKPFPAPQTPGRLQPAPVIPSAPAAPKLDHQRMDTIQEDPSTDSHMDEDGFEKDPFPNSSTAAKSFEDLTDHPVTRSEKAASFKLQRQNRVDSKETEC
# [10] = target: Procathepsin L (Homo sapiens) (UniProt P07711); test: Inhibition of human cathepsin L at 10 uM
# Chain of Procathepsin L (Homo sapiens) (P07711 114-333 limits assumed): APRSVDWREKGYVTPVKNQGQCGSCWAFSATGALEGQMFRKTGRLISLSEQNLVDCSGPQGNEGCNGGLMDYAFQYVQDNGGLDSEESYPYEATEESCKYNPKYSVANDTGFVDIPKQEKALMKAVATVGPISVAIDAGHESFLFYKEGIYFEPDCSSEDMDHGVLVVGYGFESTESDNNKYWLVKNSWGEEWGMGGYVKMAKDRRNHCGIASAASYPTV
# [11] = target: Cathepsin S (Homo sapiens) (UniProt P25774); test: Inhibition of human cathepsin S at 10 uM
# Chain of Cathepsin S (Homo sapiens) (P25774 115-331 limits assumed): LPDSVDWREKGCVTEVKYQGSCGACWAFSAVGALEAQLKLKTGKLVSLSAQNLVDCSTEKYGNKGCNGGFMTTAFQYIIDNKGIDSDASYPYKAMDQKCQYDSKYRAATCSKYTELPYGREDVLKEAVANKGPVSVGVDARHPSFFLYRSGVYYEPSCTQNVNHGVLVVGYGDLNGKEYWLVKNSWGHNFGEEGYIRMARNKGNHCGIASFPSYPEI
# Sus scrofa = organism: Sus scrofa; test: Inhibition of pig pancreatic elastase 1 at 10 uM
# [12] = Metabolic stability in rat liver microsomes; assay type: ADME, Microsome
# [13] = Protein binding in mouse plasma; assay type: ADME, cell-free; conditions: read-out: PPB (converted)
# [14] = target: Macrophage metalloelastase (Homo sapiens) (UniProt P39900); test: Inhibition of human MMP12 at 10 uM
# Chain of Macrophage metalloelastase (Homo sapiens) (P39900 106-470 limits assumed): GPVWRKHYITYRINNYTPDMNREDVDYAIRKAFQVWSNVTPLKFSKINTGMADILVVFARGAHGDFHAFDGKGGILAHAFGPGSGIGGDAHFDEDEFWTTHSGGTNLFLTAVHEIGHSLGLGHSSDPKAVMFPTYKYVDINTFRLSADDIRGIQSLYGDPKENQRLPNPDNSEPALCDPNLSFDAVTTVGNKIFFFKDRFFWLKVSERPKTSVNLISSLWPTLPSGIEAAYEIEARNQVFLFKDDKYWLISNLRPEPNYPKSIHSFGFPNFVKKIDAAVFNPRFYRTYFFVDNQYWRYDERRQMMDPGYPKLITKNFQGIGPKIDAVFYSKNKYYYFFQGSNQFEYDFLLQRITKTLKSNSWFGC
# [15] = target: Protease (Human immunodeficiency virus 1) (UniProt Q9YQ12); test: Inhibition of HIV1 protease at 10 uM
# Chain of Protease (Human immunodeficiency virus 1) (Q9YQ12 as listed by the source): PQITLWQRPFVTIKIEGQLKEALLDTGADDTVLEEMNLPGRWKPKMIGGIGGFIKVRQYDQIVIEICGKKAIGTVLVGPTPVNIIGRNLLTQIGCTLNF
# Neutrophil elastase = Neutrophil elastase (Homo sapiens, UniProt P08246); test: Inhibition of human neutrophil elastase 2
# Chain of Neutrophil elastase (P08246 whole entry): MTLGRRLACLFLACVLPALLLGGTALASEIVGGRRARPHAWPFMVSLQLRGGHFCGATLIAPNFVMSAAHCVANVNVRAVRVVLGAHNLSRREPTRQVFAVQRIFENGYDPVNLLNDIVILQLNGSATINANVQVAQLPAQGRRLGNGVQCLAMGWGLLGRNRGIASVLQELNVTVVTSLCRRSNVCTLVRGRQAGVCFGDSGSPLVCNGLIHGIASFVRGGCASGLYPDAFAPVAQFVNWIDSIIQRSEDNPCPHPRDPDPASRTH
# [16] = AUC (0 to infinity) in CD1 mouse at 10 mg/kg, po; assay type: ADME, organism-based; set-up: time infinity, dose 10 mg/kg, route oral; conditions: plasma; method in brief: as §2
# [17] = target: Neprilysin (Homo sapiens) (UniProt P08473); test: Inhibition of human NEP at 10 uM
# Chain of Neprilysin (Homo sapiens) (P08473 whole entry): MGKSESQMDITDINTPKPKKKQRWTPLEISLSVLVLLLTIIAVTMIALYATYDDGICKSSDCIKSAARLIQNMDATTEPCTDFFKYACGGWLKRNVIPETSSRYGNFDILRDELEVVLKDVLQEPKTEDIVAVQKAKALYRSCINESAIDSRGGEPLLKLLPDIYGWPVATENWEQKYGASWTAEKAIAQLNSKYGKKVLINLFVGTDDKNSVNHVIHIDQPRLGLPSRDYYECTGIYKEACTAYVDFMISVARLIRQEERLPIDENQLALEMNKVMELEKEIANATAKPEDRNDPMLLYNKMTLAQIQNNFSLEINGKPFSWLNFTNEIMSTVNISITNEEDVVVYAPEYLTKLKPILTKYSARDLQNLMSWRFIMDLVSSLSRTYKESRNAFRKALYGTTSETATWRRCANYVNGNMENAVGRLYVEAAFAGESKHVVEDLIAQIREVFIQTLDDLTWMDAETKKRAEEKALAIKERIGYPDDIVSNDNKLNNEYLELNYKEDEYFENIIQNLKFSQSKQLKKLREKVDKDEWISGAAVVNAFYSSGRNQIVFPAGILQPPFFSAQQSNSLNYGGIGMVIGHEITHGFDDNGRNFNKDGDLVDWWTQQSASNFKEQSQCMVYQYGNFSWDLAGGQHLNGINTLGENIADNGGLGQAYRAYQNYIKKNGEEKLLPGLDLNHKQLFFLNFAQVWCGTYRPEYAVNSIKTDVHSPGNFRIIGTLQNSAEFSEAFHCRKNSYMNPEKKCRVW
# [18] = Inhibition of chymotrypsin-like activity of human 20S proteasome in Molt4 cells; assay type: cell-based; conditions: molt-4
# Method in brief: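 Intact human leukemia Molt-4 cells were given the cell-permeable fluorogenic chymotrypsin-like substrate MeOSuc-FLF-AFC, so the read-out also reflects inhibitor cell permeability. Potency is reported as EC50.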
# [19] = Metabolic stability in dog liver microsomes; assay type: ADME, Canis lupus familiaris, Microsome
# [20] = target: Cathepsin B (Homo sapiens) (UniProt P07858); test: Inhibition of human cathepsin B at 10 uM
# [21] = target: Plasma kallikrein (Homo sapiens) (UniProt P03952); test: Inhibition of human plasma kallikrein at 10 uM
# Chain of Plasma kallikrein (Homo sapiens) (P03952 20-390 limits assumed): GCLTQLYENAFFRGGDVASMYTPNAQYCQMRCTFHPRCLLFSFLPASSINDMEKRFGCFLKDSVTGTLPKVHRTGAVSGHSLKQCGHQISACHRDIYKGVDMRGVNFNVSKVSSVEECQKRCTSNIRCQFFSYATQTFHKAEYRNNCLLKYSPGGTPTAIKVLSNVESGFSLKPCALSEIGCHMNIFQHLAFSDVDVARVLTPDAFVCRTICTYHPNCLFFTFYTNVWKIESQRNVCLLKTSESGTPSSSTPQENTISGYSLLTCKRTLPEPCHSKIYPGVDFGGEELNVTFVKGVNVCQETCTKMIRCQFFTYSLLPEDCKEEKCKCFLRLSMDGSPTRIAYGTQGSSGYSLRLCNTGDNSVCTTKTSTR
# Chain of Plasma kallikrein (Homo sapiens) (P03952 391-638 limits assumed): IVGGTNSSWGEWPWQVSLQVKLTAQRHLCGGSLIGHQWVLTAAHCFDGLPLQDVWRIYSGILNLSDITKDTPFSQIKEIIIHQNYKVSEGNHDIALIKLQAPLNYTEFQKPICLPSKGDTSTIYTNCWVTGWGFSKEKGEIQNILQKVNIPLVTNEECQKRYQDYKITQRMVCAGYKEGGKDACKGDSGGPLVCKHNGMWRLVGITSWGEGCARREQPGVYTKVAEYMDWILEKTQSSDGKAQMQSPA
# Homo sapiens = organism: Homo sapiens; test: Inhibition of human chymotrypsin at 10 uM
smiles,measurement,setting,value
CC(C)C[C@H](NC(=O)[C@@H](NC(=O)c1cccc(-c2ccccc2)n1)[C@@H](C)O)B(O)O [DELANZOMIB],half-life,[1],53 h
same,bioavailability,[2],39%
same,AUC(0-inf),[3],2910 ng·h/mL
same,bioavailability,[4],54%
same,half-life,[5],> 0.667 h
same,inhibition,Caspase-1 (Homo sapiens),1%
same,IC50,Chymase,3.53 µM
same,inhibition,Renin (Homo sapiens),-3%
same,inhibition,Trypsin (Homo sapiens),0%
same,inhibition,[6],12%
same,half-life,[7],15 h
same,inhibition,[8],-2%
same,inhibition,[9],1%
same,inhibition,[10],27%
same,inhibition,[11],12%
same,inhibition,Sus scrofa,-6%
same,half-life,[12],0.25 h
same,fraction unbound,[13],0.001
same,inhibition,[14],4%
same,inhibition,[15],1%
same,IC50,Neutrophil elastase,3.55 µM
same,AUC(0-inf),[16],2850 ng·h/mL
same,inhibition,[17],12%
same,EC50,[18],0.0135 µM
same,half-life,[19],> 0.667 h
same,inhibition,[20],7%
same,inhibition,[21],0%
same,inhibition,Homo sapiens,59%
